Experiments:
CCRF-CEM [1] = assay: Effective concentration was evaluated on HIV-1 infected CEM cells.; format: functional, cell-based; conditions: Homo sapiens
Outline: (§1)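 CEM T4 lymphocytes, exponentially growing, 5000 cells/well, infected with thawed HIV-1 stock at m.o.i. ~0.1. Compounds dissolved in DMSO, diluted 1:100 in medium, final 1:200. Uninfected drug-treated cells served as toxicity control. Incubation 6 days at 37 °C, 5% CO2. Viability read by XTT formazan absorbance, with microscopic confirmation of protection.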

CCRF-CEM [2] = assay: Tested for HIV-1 replication in CEM cells.; format: functional, cell-based; conditions: Homo sapiens; outline: as §1
[3] = target: T1, Human immunodeficiency virus type 1 integrase (Human immunodeficiency virus 1, UniProt Q7ZJM1); assay: Inhibition of HIV-1 integrase enzyme at 3`- processing stage of DNA integration
[4] = target: T1, Human immunodeficiency virus type 1 integrase; assay: Inhibitory concentration as 50% inhibition of HIV-1 integrase enzyme at strand transfer stage of DNA integration.
CCRF-CEM [5] = assay: Effective concentration was evaluated on HIV-1 infected CEM cells. (NR-not reached due to cytotoxicity.); format: functional, cell-based; outline: as §1
[6] = target: T1, Human immunodeficiency virus type 1 integrase; assay: Inhibitory concentration was evaluated as 50% inhibition of HIV-1 integrase enzyme at 3`- processing stage of DNA integration in experiment I
[7] = target: T1, Human immunodeficiency virus type 1 integrase; assay: Inhibitory concentration was evaluated as 50% inhibition of HIV-1 integrase enzyme at strand transfer stage of DNA integration in experiment I
Outline: (§2)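 Purified recombinant HIV-1 integrase (200 nM final) preincubated with inhibitor for 30 min at 30 °C in MOPS/HEPES pH 7.2–7.5 buffer containing 7.5 mM MnCl2 and 10% DMSO. 20 nM 5'-32P-labeled 21-mer duplex oligonucleotide (AE117/AE118) added, then 1 h more. Strand transfer products resolved on denaturing 20% polyacrylamide/urea gels and quantified by phosphorimaging. % inhibition plotted against drug concentration to read IC50.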

[8] = target: T1, Human immunodeficiency virus type 1 integrase; assay: Inhibitory concentration was evaluated as 50% inhibition of HIV-1 integrase enzyme at strand transfer stage of DNA integration in experiment II; outline: as §2
[9] = target: T1, Human immunodeficiency virus type 1 integrase; assay: Inhibitory concentration was evaluated as 50% inhibition of HIV-1 integrase enzyme at 3`- processing stage of DNA integration in experiment II
CCRF-CEM [10] = assay: Effective concentration was evaluated on HIV-1 infected CEM cells; format: functional, cell-based; conditions: Homo sapiens; outline: as §1
CCRF-CEM [11] = assay: Effective concentration was evaluated on HIV-1 infected CEM cells.(NR-not reached due to cytotoxicity.); format: functional, cell-based, Homo sapiens; outline: as §1

T1 sequence (Q7ZJM1 whole entry): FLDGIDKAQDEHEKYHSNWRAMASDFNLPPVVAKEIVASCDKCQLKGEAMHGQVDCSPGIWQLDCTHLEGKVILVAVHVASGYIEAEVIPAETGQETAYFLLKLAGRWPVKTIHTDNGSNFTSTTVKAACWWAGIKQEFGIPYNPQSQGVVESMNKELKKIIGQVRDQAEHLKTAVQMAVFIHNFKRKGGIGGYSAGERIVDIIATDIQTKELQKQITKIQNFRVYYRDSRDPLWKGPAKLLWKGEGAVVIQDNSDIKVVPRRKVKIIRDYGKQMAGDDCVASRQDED

Structure (SMILES) | IC50 (CCRF-CEM [2]) | IC50 [3] | IC50 [4] | EC50 (CCRF-CEM [5]) | other results
CC1=NN(C(=O)c2ccc(Cl)cc2)C(=O)/C1=C/c1ccc(O)cc1 | > 15 µM | > 293 µM | > 293 µM |  | EC50 (CCRF-CEM [1]): > 15 µM
O=C(NN1C(=O)C(Cl)C1c1ccc([N+](=O)[O-])cc1)c1ccccc1O (stereo not drawn) | > 10 µM |  |  | Not reached | IC50 [6]: 192 µM; IC50 [7]: 155 µM; IC50 [8]: 83 µM; IC50 [9]: 168 µM
COc1ccc(/C=C2/C(=O)N(C(=O)c3ccccc3O)N=C2C)cc1 | 0.053 µM | 0.9 µM | 0.6 µM | Not reached | 
O=C(O)c1ccccc1C(=O)NNC(=O)c1ccccc1C(=O)O |  | > 100 µM | > 100 µM |  | 
COc1cc(C(=O)NNC(=O)c2ccc(Cl)cc2)cc(OC)c1OC |  | > 100 µM | > 100 µM |  | 
O=C(NNC(=O)c1ccc(Br)cc1)c1ccc(Br)cc1 |  | > 100 µM | > 100 µM |  | 
O=C(NNC(=O)c1cccc2ccccc12)c1ccccc1F |  | > 100 µM | > 100 µM |  | 
O=C(NN1C(=O)C(Cl)C1c1ccccc1O)c1ccccc1O (stereo not drawn) | 8.2 µM | 300 µM | 264 µM | Not reached | 
O=C(NNC(=O)c1cccc2ccccc12)c1ccccc1Br |  | > 100 µM | > 100 µM |  | 
O=C(NNC(=O)c1cccc2ccccc12)c1ccc(Cl)c(Cl)c1 |  | > 100 µM | > 100 µM |  | 
O=C(NN1C(=O)C(Cl)C1c1ccccc1Cl)c1ccccc1O (stereo not drawn) | > 14.8 µM |  | 94 µM | Not reached | IC50 [6]: 241 µM; IC50 [9]: 248 µM
O=C(NNC(=O)c1ccc2ccccc2c1)c1ccc(Cl)c(Cl)c1 |  | > 100 µM | > 100 µM |  | 
O=C(NNC(=O)c1ccccc1F)c1ccc2ccccc2c1 |  | > 100 µM | > 100 µM |  | 
CC1=NN(C(=O)c2ccccc2O)C(=O)/C1=C/c1ccc(O)cc1 | 0.059 µM | 0.6 µM | 0.9 µM | Not reached | 
COc1cc(C2C(Cl)C(=O)N2NC(=O)c2ccccc2O)cc(OC)c1OC (stereo not drawn) | 4.4 µM |  | 73.7 µM | Not reached | IC50 [6]: 68.8 µM; IC50 [9]: 75.7 µM
O=C(NN1C(=O)C(Cl)C1c1cccc(O)c1)c1ccccc1O (stereo not drawn) | > 15 µM |  |  | Not reached | IC50 [6]: 180 µM; IC50 [7]: 236 µM; IC50 [8]: 99 µM; IC50 [9]: 225 µM
COc1cc(/C=C2/C(=O)N(C(=O)c3ccc(Cl)cc3)N=C2C)cc(OC)c1OC | > 17 µM | > 240 µM | > 240 µM |  | EC50 (CCRF-CEM [1]): > 17 µM
CC1=NN(C(=O)c2ccccc2O)C(=O)/C1=C/c1ccc([N+](=O)[O-])cc1 | 0.091 µM | 0.8 µM | 0.6 µM | Not reached | 
O=C(NNC(=O)c1ccccc1Br)c1ccccc1Br |  | > 100 µM | > 100 µM |  | 
O=C(NNC(=O)c1ccccc1F)c1ccccc1F |  | > 100 µM | > 100 µM |  | 
CC1=NN(C(=O)c2ccc(Cl)cc2)C(=O)/C1=C/c1cccc([N+](=O)[O-])c1 | > 20 µM | > 270 µM | > 270 µM |  | EC50 (CCRF-CEM [10]): > 20 µM
O=C(NN1C(=O)C(Cl)C1c1ccc(O)cc1)c1ccccc1O (stereo not drawn) | 10.3 µM | > 300 µM | 285 µM | Not reached | 
Nc1ccccc1C(=O)NNC(=O)c1ccccc1N | > 200 µM | > 100 µM | > 100 µM |  | EC50 (CCRF-CEM [10]): > 200 µM

Structure (SMILES) | IC50 (CCRF-CEM [2]) | IC50 [3] | IC50 [4] | EC50 (CCRF-CEM [5]) | other results
O=C(NN1C(=O)C(Cl)C1c1cccc(Cl)c1)c1ccccc1O (stereo not drawn) | > 74 µM |  | 125 µM | Not reached | IC50 [6]: 155 µM; IC50 [9]: 202 µM
CC1=NN(C(=O)c2ccccc2O)C(=O)/C1=C/c1ccccc1O | 0.062 µM |  | 2.8 µM | Not reached | 
COc1cc(C(=O)NNC(=O)c2ccc(Cl)c(Cl)c2)cc(OC)c1OC |  | > 100 µM | > 100 µM |  | 
COc1ccc(/C=C2/C(=O)N(C(=O)c3ccc(Cl)cc3)N=C2C)cc1OC | > 35 µM | > 260 µM | > 260 µM |  | EC50 (CCRF-CEM [1]): > 35 µM
CC1=NN(C(=O)c2ccc(Cl)cc2)C(=O)/C1=C/c1cccc(O)c1 | > 8 µM | > 293 µM | > 293 µM |  | EC50 (CCRF-CEM [1]): > 8 µM
O=C(NNC(=O)c1ccc(Cl)c(Cl)c1)c1ccccc1 |  | > 100 µM | > 100 µM |  | 
COc1ccc(C2C(Cl)C(=O)N2NC(=O)c2ccccc2O)cc1OC (stereo not drawn) | > 50 µM |  | 106 µM | Not reached | IC50 [6]: 125 µM; IC50 [9]: 109 µM
O=C(NN1C(=O)C(Cl)C1c1c(O)ccc2ccccc12)c1ccccc1O (stereo not drawn) |  | 127 µM | 222 µM |  | 
COc1cc(/C=C2/C(=O)N(C(=O)c3ccccc3O)N=C2C)cc(OC)c1OC | 0.24 µM | 2 µM | 2 µM | Not reached | 
COc1ccc(/C=C2/C(=O)N(C(=O)c3ccccc3O)N=C2C)cc1OC | 0.15 µM |  |  | Not reached | 
CC1=NN(C(=O)c2ccccc2O)C(=O)/C1=C/c1ccco1 | 0.6 µM | 2.7 µM | 2 µM | Not reached | 
O=C(NNC(=O)c1ccc(Cl)cc1Cl)c1ccc2ccccc2c1 |  | > 100 µM | > 100 µM |  | 
CCOc1ccccc1C(=O)NNC(=O)c1ccccc1OCC |  | > 100 µM | > 100 µM |  | 
CC1=NN(C(=O)c2ccc(Cl)cc2)C(=O)/C1=C/c1ccccc1O | > 21 µM | > 293 µM | > 293 µM |  | EC50 (CCRF-CEM [1]): > 21 µM
CC1=NN(C(=O)c2ccc(Cl)cc2)C(=O)/C1=C/c1ccc(Cl)cc1 | > 10 µM | > 280 µM | > 280 µM |  | EC50 (CCRF-CEM [1]): > 10 µM
COc1cc(C2C(Cl)C(=O)N2NC(=O)c2ccccc2O)ccc1O (stereo not drawn) | > 27.5 µM | > 275 µM | 262 µM | Not reached | 
COc1cc(/C=C2/C(=O)N(C(=O)c3ccccc3O)N=C2C)ccc1O |  | 0.8 µM | 0.6 µM | Not reached | 
O=C(NNC(=O)c1ccccc1O)c1ccccc1O | 0.1 µM |  |  |  | EC50 (CCRF-CEM [11]): Not reached
CC1=NN(C(=O)c2ccccc2O)C(=O)/C1=C/c1cccc(O)c1 |  | 0.9 µM | 7.4 µM | Not reached | 
COc1ccc(C2C(Cl)C(=O)N2NC(=O)c2ccccc2O)cc1 (stereo not drawn) | > 144 µM | 288 µM | 167 µM |  | 
O=C(NNC(=O)c1ccc(Cl)c(Cl)c1)c1ccc(Cl)c(Cl)c1 |  | > 100 µM | > 100 µM |  | 
CC1=NN(C(=O)c2ccccc2O)C(=O)/C1=C/c1cccc([N+](=O)[O-])c1 | 0.098 µM | 1.4 µM | 2.6 µM | Not reached | 

— ChEMBL document CHEMBL1131060, “Salicylhydrazine-containing inhibitors of HIV-1 integrase: implication for a selective chelation in the integrase active site” (J Med Chem, 1998)
